Source: ChEMBL document CHEMBL1153877, “Lowering of 5-nitroimidazole's mutagenicity: towards optimal antiparasitic pharmacophore” (Eur J Med Chem, 2009)

test system: Salmonella typhimurium; test: Induction of mutagenicity in Salmonella Typhimurium YG1042 assessed as number of revertant per nmol after 48 hrs; format: toxicity, organism-based; settings: salmonella enterica subsp. enterica serovar typhimurium
In short: (§1)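 YG1042, a TA100 derivative, grown overnight in Nutrient Broth No. 2 with ampicillin and kanamycin. Bacteria preincubated 60 min at 37 °C with shaking with compound in DMSO and 0.1 mL PBS (0.15 M, pH 7.4). Top agar containing histidine/biotin added, then plated on Vogel-Bonner agar. Revertants counted after 48 h. Four doses in triplicate plates; solvent control in quadruplicate. Mutagenic power given as revertants per amount of compound.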

SMILES	Activity
Cc1nc(CS(=O)(=O)c2ccc(Br)cc2)c([N+](=O)[O-])n1C	12.32
Cn1cncc1[N+](=O)[O-]	197.14
Cn1cnc(CS(=O)(=O)c2ccccc2)c1[N+](=O)[O-]	49.69
Cc1nc(CS(=O)(=O)c2ccccc2)c([N+](=O)[O-])n1CCO	2.72
Cc1ccc(S(=O)(=O)Cc2nc(C)n(CCO)c2[N+](=O)[O-])cc1	2.08
Cc1ccc(S(=O)(=O)Cc2ncn(C)c2[N+](=O)[O-])cc1	54.74
Cc1nc(CS(=O)(=O)c2ccc(Cl)cc2)c([N+](=O)[O-])n1C	8.31
Cc1ccc(S(=O)(=O)Cc2nc(C)n(C)c2[N+](=O)[O-])cc1	17
Cn1cnc(CS(=O)(=O)c2ccc(Cl)cc2)c1[N+](=O)[O-]	52.85

test system: Salmonella typhimurium; test: Induction of mutagenicity in Salmonella Typhimurium TA100 assessed as number of revertant per nmol after 48 hrs relative to metranidazole; format: toxicity, organism-based; settings: salmonella enterica subsp. enterica serovar typhimurium

SMILES	Activity
Cc1nc(CS(=O)(=O)c2ccc(Br)cc2)c([N+](=O)[O-])n1C	0.79
Cn1cncc1[N+](=O)[O-]	1.85
Cn1cnc(CS(=O)(=O)c2ccccc2)c1[N+](=O)[O-]	1.71
Cc1nc(CS(=O)(=O)c2ccccc2)c([N+](=O)[O-])n1CCO	0.07
Cc1ccc(S(=O)(=O)Cc2nc(C)n(CCO)c2[N+](=O)[O-])cc1	0.19
Cc1ccc(S(=O)(=O)Cc2ncn(C)c2[N+](=O)[O-])cc1	2.46
Cc1nc(CS(=O)(=O)c2ccc(Cl)cc2)c([N+](=O)[O-])n1C	0.28
Cc1ccc(S(=O)(=O)Cc2nc(C)n(C)c2[N+](=O)[O-])cc1	0.56
Cn1cnc(CS(=O)(=O)c2ccc(Cl)cc2)c1[N+](=O)[O-]	5.27

test system: not listed separately; test: Specificity index, ratio of IC50 for human THP1 cells to IC50 for Trichomonas vaginalis TVR87; design: species or system THP-1; settings: not given
In short: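 Specificity index = IC50 against THP1 cells (72 h, propidium iodide flow cytometry) divided by IC50 against T. vaginalis (48 h, trypan blue).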

SMILES	Ratio IC50
Cc1nc(CS(=O)(=O)c2ccc(Br)cc2)c([N+](=O)[O-])n1C	493
Cn1cncc1[N+](=O)[O-]	>3125
Cn1cnc(CS(=O)(=O)c2ccccc2)c1[N+](=O)[O-]	>4460
Cc1nc(CS(=O)(=O)c2ccccc2)c([N+](=O)[O-])n1CCO	>500
Cc1ccc(S(=O)(=O)Cc2nc(C)n(CCO)c2[N+](=O)[O-])cc1	880
Cc1ccc(S(=O)(=O)Cc2ncn(C)c2[N+](=O)[O-])cc1	>5458
Cc1nc(CS(=O)(=O)c2ccc(Cl)cc2)c([N+](=O)[O-])n1C	74
Cc1ccc(S(=O)(=O)Cc2nc(C)n(C)c2[N+](=O)[O-])cc1	684
Cn1cnc(CS(=O)(=O)c2ccc(Cl)cc2)c1[N+](=O)[O-]	1101

test system: THP-1; test: Cytotoxicity against human THP1 cells after 72 hrs by propidium iodide-based flow cytometry; format: cell-based; settings: THP-1, 72 h
In short: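 THP1 monocytes kept in RPMI with 10% foetal calf serum, 25 mM HEPES, 25 mM NaHCO₃ and 1% L-glutamine/penicillin-streptomycin at 37 °C, 6% CO₂. Cells at 10⁵ cells/mL exposed for 72 h to various concentrations from DMSO stocks. Drug-free and 0.5% DMSO final controls run alongside. Living cells counted by propidium iodide flow cytometry.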

SMILES	IC50
Cc1nc(CS(=O)(=O)c2ccc(Br)cc2)c([N+](=O)[O-])n1C	326 µM
Cn1cncc1[N+](=O)[O-]	> 1970 µM
Cn1cnc(CS(=O)(=O)c2ccccc2)c1[N+](=O)[O-]	> 888 µM
Cc1nc(CS(=O)(=O)c2ccccc2)c([N+](=O)[O-])n1CCO	> 768 µM
Cc1ccc(S(=O)(=O)Cc2nc(C)n(CCO)c2[N+](=O)[O-])cc1	59 µM
Cc1ccc(S(=O)(=O)Cc2ncn(C)c2[N+](=O)[O-])cc1	> 846 µM
Cc1nc(CS(=O)(=O)c2ccc(Cl)cc2)c([N+](=O)[O-])n1C	68 µM
Cc1ccc(S(=O)(=O)Cc2nc(C)n(C)c2[N+](=O)[O-])cc1	242 µM
Cn1cnc(CS(=O)(=O)c2ccc(Cl)cc2)c1[N+](=O)[O-]	174 µM

test system: Salmonella typhimurium; test: Induction of mutagenicity in Salmonella Typhimurium YG1042 assessed as number of revertant per ug after 48 hrs; format: toxicity, organism-based; settings: salmonella enterica subsp. enterica serovar typhimurium; in short: as §1

SMILES	Activity
Cc1nc(CS(=O)(=O)c2ccc(Br)cc2)c([N+](=O)[O-])n1C	32.91
Cn1cncc1[N+](=O)[O-]	1551.06
Cn1cnc(CS(=O)(=O)c2ccccc2)c1[N+](=O)[O-]	176.64
Cc1nc(CS(=O)(=O)c2ccccc2)c([N+](=O)[O-])n1CCO	8.36
Cc1ccc(S(=O)(=O)Cc2nc(C)n(CCO)c2[N+](=O)[O-])cc1	6.14
Cc1ccc(S(=O)(=O)Cc2ncn(C)c2[N+](=O)[O-])cc1	185.37
Cc1nc(CS(=O)(=O)c2ccc(Cl)cc2)c([N+](=O)[O-])n1C	25.21
Cc1ccc(S(=O)(=O)Cc2nc(C)n(C)c2[N+](=O)[O-])cc1	54.97
Cn1cnc(CS(=O)(=O)c2ccc(Cl)cc2)c1[N+](=O)[O-]	167.38

test system: Salmonella typhimurium; test: Induction of mutagenicity in Salmonella Typhimurium YG1042 assessed as number of revertant per nmol after 48 hrs relative to metranidazole; format: toxicity, organism-based; settings: salmonella enterica subsp. enterica serovar typhimurium

SMILES	Activity
Cc1nc(CS(=O)(=O)c2ccc(Br)cc2)c([N+](=O)[O-])n1C	0.15
Cn1cncc1[N+](=O)[O-]	2.34
Cn1cnc(CS(=O)(=O)c2ccccc2)c1[N+](=O)[O-]	0.59
Cc1nc(CS(=O)(=O)c2ccccc2)c([N+](=O)[O-])n1CCO	0.03
Cc1ccc(S(=O)(=O)Cc2nc(C)n(CCO)c2[N+](=O)[O-])cc1	0.02
Cc1ccc(S(=O)(=O)Cc2ncn(C)c2[N+](=O)[O-])cc1	0.65
Cc1nc(CS(=O)(=O)c2ccc(Cl)cc2)c([N+](=O)[O-])n1C	0.1
Cc1ccc(S(=O)(=O)Cc2nc(C)n(C)c2[N+](=O)[O-])cc1	0.2
Cn1cnc(CS(=O)(=O)c2ccc(Cl)cc2)c1[N+](=O)[O-]	0.63

test system: Salmonella typhimurium; test: Induction of mutagenicity in Salmonella Typhimurium TA100 assessed as number of revertant per nmol after 48 hrs; format: toxicity, organism-based; settings: salmonella enterica subsp. enterica serovar typhimurium
In short: (§2)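 TA100 grown overnight in Nutrient Broth No. 2 with ampicillin. Bacteria preincubated 60 min at 37 °C with shaking with compound in DMSO and 0.1 mL PBS (0.15 M, pH 7.4). Top agar containing histidine/biotin added, then plated on Vogel-Bonner agar. Revertants counted after 48 h. Four consecutive doses in triplicate plates; solvent control in quadruplicate. Mutagenic power given as revertants per amount of compound.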

SMILES	Activity
Cc1nc(CS(=O)(=O)c2ccc(Br)cc2)c([N+](=O)[O-])n1C	6.59
Cn1cncc1[N+](=O)[O-]	15.48
Cn1cnc(CS(=O)(=O)c2ccccc2)c1[N+](=O)[O-]	14.32
Cc1nc(CS(=O)(=O)c2ccccc2)c([N+](=O)[O-])n1CCO	0.56
Cc1ccc(S(=O)(=O)Cc2nc(C)n(CCO)c2[N+](=O)[O-])cc1	1.57
Cc1ccc(S(=O)(=O)Cc2ncn(C)c2[N+](=O)[O-])cc1	20.59
Cc1nc(CS(=O)(=O)c2ccc(Cl)cc2)c([N+](=O)[O-])n1C	2.36
Cc1ccc(S(=O)(=O)Cc2nc(C)n(C)c2[N+](=O)[O-])cc1	4.65
Cn1cnc(CS(=O)(=O)c2ccc(Cl)cc2)c1[N+](=O)[O-]	44.03

test system: Salmonella typhimurium; test: Ratio of number of revertant per nmol of drug for Salmonella Typhimurium YG1042 to number of revertant per nmol of drug for Salmonella Typhimurium TA100; format: toxicity, organism-based; settings: salmonella enterica subsp. enterica serovar typhimurium

SMILES	Ratio
Cc1nc(CS(=O)(=O)c2ccc(Br)cc2)c([N+](=O)[O-])n1C	1.9
Cn1cncc1[N+](=O)[O-]	12.7
Cn1cnc(CS(=O)(=O)c2ccccc2)c1[N+](=O)[O-]	3.5
Cc1nc(CS(=O)(=O)c2ccccc2)c([N+](=O)[O-])n1CCO	4.9
Cc1ccc(S(=O)(=O)Cc2nc(C)n(CCO)c2[N+](=O)[O-])cc1	1.3
Cc1ccc(S(=O)(=O)Cc2ncn(C)c2[N+](=O)[O-])cc1	2.7
Cc1nc(CS(=O)(=O)c2ccc(Cl)cc2)c([N+](=O)[O-])n1C	3.5
Cc1ccc(S(=O)(=O)Cc2nc(C)n(C)c2[N+](=O)[O-])cc1	3.7
Cn1cnc(CS(=O)(=O)c2ccc(Cl)cc2)c1[N+](=O)[O-]	1.2

test system: Salmonella typhimurium; test: Induction of mutagenicity in Salmonella Typhimurium TA100 assessed as number of revertant per ug after 48 hrs; format: toxicity, organism-based; settings: salmonella enterica subsp. enterica serovar typhimurium; in short: as §2

SMILES	Activity
Cc1nc(CS(=O)(=O)c2ccc(Br)cc2)c([N+](=O)[O-])n1C	17.61
Cn1cncc1[N+](=O)[O-]	121.79
Cn1cnc(CS(=O)(=O)c2ccccc2)c1[N+](=O)[O-]	50.91
Cc1nc(CS(=O)(=O)c2ccccc2)c([N+](=O)[O-])n1CCO	1.72
Cc1ccc(S(=O)(=O)Cc2nc(C)n(CCO)c2[N+](=O)[O-])cc1	4.62
Cc1ccc(S(=O)(=O)Cc2ncn(C)c2[N+](=O)[O-])cc1	69.71
Cc1nc(CS(=O)(=O)c2ccc(Cl)cc2)c([N+](=O)[O-])n1C	7.15
Cc1ccc(S(=O)(=O)Cc2nc(C)n(C)c2[N+](=O)[O-])cc1	15.03
Cn1cnc(CS(=O)(=O)c2ccc(Cl)cc2)c1[N+](=O)[O-]	139.44

test system: Trichomonas vaginalis; test: Antitrichomonas activity against Trichomonas vaginalis TVR87 after 48 hrs by trypan blue staining; format: functional, organism-based; settings: TVR87, 48 h
In short: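 T. vaginalis TVR87 trophozoites grown in TM 161 medium with 10% heat-inactivated horse serum, used one day after subculture in log phase. Assay at 5 × 10³ trophozoites/mL, triplicate cultures, incubated anaerobically at 37 °C for 48 h with a range of compound concentrations from DMSO stocks. DMSO 0.1% final served as negative control. Viable cells counted by trypan blue.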

SMILES	IC50
Cc1nc(CS(=O)(=O)c2ccc(Br)cc2)c([N+](=O)[O-])n1C	0.66 µM
Cn1cncc1[N+](=O)[O-]	0.629 µM
Cn1cnc(CS(=O)(=O)c2ccccc2)c1[N+](=O)[O-]	0.199 µM
Cc1nc(CS(=O)(=O)c2ccccc2)c([N+](=O)[O-])n1CCO	1.54 µM
Cc1ccc(S(=O)(=O)Cc2nc(C)n(CCO)c2[N+](=O)[O-])cc1	0.067 µM
Cc1ccc(S(=O)(=O)Cc2ncn(C)c2[N+](=O)[O-])cc1	0.155 µM
Cc1nc(CS(=O)(=O)c2ccc(Cl)cc2)c([N+](=O)[O-])n1C	0.918 µM
Cc1ccc(S(=O)(=O)Cc2nc(C)n(C)c2[N+](=O)[O-])cc1	0.355 µM
Cn1cnc(CS(=O)(=O)c2ccc(Cl)cc2)c1[N+](=O)[O-]	0.158 µM
